What was measured:
[1] = molecular target: T1, 11-beta-hydroxysteroid dehydrogenase 1 (Homo sapiens, UniProt P28845); assay: Inhibition of human 11beta-HSD1 expressed in Escherichia coli
[2] = molecular target: T2, 11-beta-hydroxysteroid dehydrogenase type 2 (Homo sapiens, UniProt P80365); assay: Inhibition of human 11beta-HSD2
T2 sequence (P80365 whole entry): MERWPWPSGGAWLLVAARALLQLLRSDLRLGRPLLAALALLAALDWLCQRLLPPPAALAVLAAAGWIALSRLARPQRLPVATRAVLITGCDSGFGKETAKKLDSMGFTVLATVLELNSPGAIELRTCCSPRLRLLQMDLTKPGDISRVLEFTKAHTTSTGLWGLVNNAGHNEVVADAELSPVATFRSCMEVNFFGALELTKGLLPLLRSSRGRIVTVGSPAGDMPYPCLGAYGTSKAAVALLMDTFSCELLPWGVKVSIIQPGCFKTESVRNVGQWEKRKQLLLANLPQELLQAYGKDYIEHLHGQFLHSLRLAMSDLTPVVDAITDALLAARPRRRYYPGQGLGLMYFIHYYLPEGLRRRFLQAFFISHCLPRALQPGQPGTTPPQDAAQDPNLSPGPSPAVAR

[3] = molecular target: 11-beta-hydroxysteroid dehydrogenase 1 (Mus musculus, UniProt P50172); assay: Inhibition of mouse 11beta-HSD1 expressed in Escherichia coli
Procedure, shortened: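 Reductase-direction SPA. Total cortisone was 175 nM, including 75 nM ³H-cortisone, with NADPH cofactor in 50 mM Tris–HCl pH 7.2 and 1 mM EDTA. An NADPH regeneration system (1 mM G-6-P, 1 U/mL G-6-PDH) was included. Final enzyme was 0.015 mg/mL, keeping substrate consumption below 25%. The reaction ran 30 min at room temperature. ³H-cortisol was captured by anti-cortisol mAb and anti-mouse SPA beads, then scintillation-counted. IC50 came from % inhibition versus an uninhibited control, as the mean of two experiments.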

[4] = molecular target: T3, 11-beta-hydroxysteroid dehydrogenase type 2 (Mus musculus, UniProt P51661); assay: Inhibition of mouse 11beta-HSD2
T3 sequence (P51661 whole entry): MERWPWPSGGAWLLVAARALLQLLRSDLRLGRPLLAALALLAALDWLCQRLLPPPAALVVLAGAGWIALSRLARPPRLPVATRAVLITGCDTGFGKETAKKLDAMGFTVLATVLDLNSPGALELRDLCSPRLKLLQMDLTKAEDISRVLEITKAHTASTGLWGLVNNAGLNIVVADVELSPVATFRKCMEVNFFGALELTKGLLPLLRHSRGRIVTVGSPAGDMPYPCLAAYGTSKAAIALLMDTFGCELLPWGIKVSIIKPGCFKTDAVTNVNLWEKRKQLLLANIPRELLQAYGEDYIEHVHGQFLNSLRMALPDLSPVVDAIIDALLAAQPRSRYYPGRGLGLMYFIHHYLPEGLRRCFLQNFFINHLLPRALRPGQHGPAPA

[5] = molecular target: T1, 11-beta-hydroxysteroid dehydrogenase 1; assay: Inhibition of human 11beta-HSD1 expressed in HEK293 cells; type: cell-based
[6] = Stability in mouse liver microsomes after 30 min; type: ADME, Microsome; conditions: read-out: Stability
Procedure, shortened: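 Compounds were incubated 30 min with mouse liver microsomes; the result is expressed as % parent remaining.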

[7] = molecular target: 11-beta-hydroxysteroid dehydrogenase 1 (Mus musculus) (UniProt P50172); assay: Inhibition of DIO mouse liver 11beta-HSD1 at 30 mg/kg 7 hrs post dose; type: organism-based; design: dose 30 mg/kg
Procedure, shortened: (§1)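 DIO mice received one oral 30 mpk dose in 1% Tween 80 / 0.2% hydroxypropyl methylcellulose, 3 mice per point. Liver, epididymal fat and brain were excised at 7 or 16 h, weighed, minced in about 5 volumes PBS and given cortisone at 10 final. Incubation was at 37 °C, 5% CO₂: liver 20 min, fat and brain 3 h. Cortisol was read by LC-MS; % inhibition is versus the vehicle group.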

[8] = molecular target: 11-beta-hydroxysteroid dehydrogenase 1 (Mus musculus) (UniProt P50172); assay: Inhibition of DIO mouse liver 11beta-HSD1 at 30 mg/kg 16 hrs post dose; type: organism-based; design: dose 30 mg/kg; procedure, shortened: as §1
[9] = molecular target: 11-beta-hydroxysteroid dehydrogenase 1 (Mus musculus) (UniProt P50172); assay: Inhibition of DIO mouse brain 11beta-HSD1 at 30 mg/kg 7 hrs post dose; type: organism-based; design: dose 30 mg/kg; procedure, shortened: as §1
[10] = molecular target: 11-beta-hydroxysteroid dehydrogenase 1 (Mus musculus) (UniProt P50172); assay: Inhibition of DIO mouse brain 11beta-HSD1 at 30 mg/kg 16 hrs post dose; type: organism-based; design: dose 30 mg/kg; procedure, shortened: as §1
[11] = molecular target: 11-beta-hydroxysteroid dehydrogenase 1 (Mus musculus) (UniProt P50172); assay: Inhibition of DIO mouse adipose tissue 11beta-HSD1 at 30 mg/kg 7 hrs post dose; type: organism-based; design: dose 30 mg/kg; procedure, shortened: as §1
[12] = molecular target: 11-beta-hydroxysteroid dehydrogenase 1 (Mus musculus) (UniProt P50172); assay: Inhibition of DIO mouse adipose tissue 11beta-HSD1 at 30 mg/kg 16 hrs post dose; type: organism-based; design: dose 30 mg/kg; procedure, shortened: as §1
[13] = Plasma clearance in mouse at 10 mg/kg; type: ADME, organism-based; design: dose 10 mg/kg
Procedure, shortened: (§2)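 Mouse PK: single 10 mg/kg doses given intravenously and orally; the parameters were calculated from these dosings.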

[14] = Half life in mouse plasma at 10 mg/kg; type: ADME, organism-based; design: dose 10 mg/kg; procedure, shortened: as §2
[15] = Bioavailability in mouse plasma at 10 mg/kg; type: ADME, organism-based; procedure, shortened: as §2

Chain of 11-beta-hydroxysteroid dehydrogenase 1 (Mus musculus) (P50172 whole entry, looked up): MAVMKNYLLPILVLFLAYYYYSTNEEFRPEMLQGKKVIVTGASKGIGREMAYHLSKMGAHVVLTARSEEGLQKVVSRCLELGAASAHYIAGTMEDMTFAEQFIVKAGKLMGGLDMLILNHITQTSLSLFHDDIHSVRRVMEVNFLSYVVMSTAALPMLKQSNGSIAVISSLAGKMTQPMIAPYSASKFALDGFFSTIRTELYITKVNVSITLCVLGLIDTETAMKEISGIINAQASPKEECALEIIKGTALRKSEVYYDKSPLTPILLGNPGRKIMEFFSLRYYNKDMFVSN
Chain of 11-beta-hydroxysteroid dehydrogenase 1 (Mus musculus, UniProt P50172) (P50172 whole entry): as the sequence (P50172 whole entry, looked up) above
T1 sequence (P28845 whole entry): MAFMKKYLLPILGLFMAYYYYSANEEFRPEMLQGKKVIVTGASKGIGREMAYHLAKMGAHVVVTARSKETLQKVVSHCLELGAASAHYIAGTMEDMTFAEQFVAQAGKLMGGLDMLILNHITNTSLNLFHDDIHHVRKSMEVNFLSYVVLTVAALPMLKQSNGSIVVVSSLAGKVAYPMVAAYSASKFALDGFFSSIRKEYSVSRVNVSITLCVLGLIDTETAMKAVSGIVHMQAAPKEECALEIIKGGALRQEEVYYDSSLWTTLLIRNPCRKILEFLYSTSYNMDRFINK

Row | Compound | IC50 [1] [nM] | IC50 [2] [nM] | IC50 [3] [nM] | IC50 [4] [nM] | IC50 [5] [nM] | remaining at 0.5 h [6] [%] | inhibition [7] [%] | inhibition [8] [%] | inhibition [9] [%] | inhibition [10] [%] | inhibition [11] [%] | inhibition [12] [%] | clearance [13] [mL/min/kg] | half-life [14] [h] | bioavailability [15] [%]
1 | CC(C)(Oc1ccc(-n2cccn2)cn1)C(=O)N[C@H]1C2C[C@@H]3C[C@H]1C[C@@](CC(N)=O)(C2)C3 | 5 | > 100000 | 11 | > 100000 | 38 | 83 |  |  |  |  |  |  |  |  | 
2 | CC(C)(Oc1ccc(Cl)cc1)C(=O)N[C@H]1C2C[C@@H]3C[C@H]1C[C@@](c1noc(=O)[nH]1)(C2)C3 |  |  | 101 | 100000 |  |  |  |  |  |  |  |  |  |  | 
3 | CN1CCN(c2ccc(OC(C)(C)C(=O)N[C@H]3C4C[C@@H]5C[C@H]3C[C@@](CC(N)=O)(C4)C5)nc2)CC1 | 185 | > 100000 | 519 | > 100000 | > 10000 |  |  |  |  |  |  |  |  |  | 
4 | CC(C)(Oc1ccc(Cl)cc1)C(=O)N[C@H]1C2C[C@@H]3C[C@H]1C[C@@](c1nnc(N)[nH]1)(C2)C3 |  |  | 53 |  |  | 41 |  |  |  |  |  |  |  |  | 
5 | CC(C)(Oc1ccc(Cl)cc1)C(=O)N[C@H]1C2C[C@@H]3C[C@H]1C[C@@](c1nc(C#N)c(N)o1)(C2)C3 | 146 | > 100000 | 205 | 50000 | 306 | 25 |  |  |  |  |  |  |  |  | 
6 | CC(C)(Oc1ccc(Cl)cc1)C(=O)N[C@H]1C2C[C@@H]3C[C@H]1C[C@@](CCC(=O)O)(C2)C3 |  |  | 74 | 28000 |  | 78 | 99 | 93 | 67 | 18 | 50 | 23 | 13.3 | 2.6 | 86.3
7 | CC(C)(Oc1ccc(Cl)cc1)C(=O)N[C@H]1C2C[C@@H]3C[C@H]1C[C@@](CC(=O)O)(C2)C3 |  |  | 92 | 20700 |  | 94 | 40 | 0 |  |  | 70 | 35 | 3.33 | 2 | 96.1
8 | CNc1ccc(C(C)(C)C(=O)N[C@H]2C3C[C@@H]4C[C@H]2C[C@@](CC(N)=O)(C3)C4)cn1 | 29 | > 100000 | 310 | > 100000 | 246 | 83 |  |  |  |  |  |  |  |  | 
9 | CC(C)(Oc1ccc(Cl)cc1)C(=O)N[C@H]1C2C[C@@H]3C[C@H]1C[C@@](Cc1nnn[nH]1)(C2)C3 | 41 | > 100000 | 87 | 7000 | 119 | 79 | 62 | 37 | 11 | 9 | 17 | 20 | 20 | 2.3 | 39.7
10 | CC(C)(Oc1ccc(N2CCOCC2)cn1)C(=O)N[C@H]1C2C[C@@H]3C[C@H]1C[C@@](CC(N)=O)(C2)C3 | 44 | > 100000 | 51 | > 100000 | 444 | 89 |  |  |  |  |  |  |  |  | 
11 | CC(C)(C(=O)N[C@H]1C2C[C@@H]3C[C@H]1C[C@@](CC(N)=O)(C2)C3)c1ccc(C#N)cn1 | 14 | > 100000 | 65 | 15000 | 165 | 100 |  |  |  |  |  |  |  |  | 
12 | CC(C)(Oc1ccc(Cl)cc1)C(=O)N[C@H]1C2C[C@@H]3C[C@H]1C[C@@](/C(N)=N/O)(C2)C3 |  |  | 26 | > 100000 |  | 64 | 89 | 84 | 85 | 79 | 92 | 67 | 76.7 | 0.4 | 61.6
13 | CC(C)(Oc1ccc(Br)cn1)C(=O)N[C@H]1C2C[C@@H]3C[C@H]1C[C@@](CC(N)=O)(C2)C3 |  |  | 4 | > 100000 |  | 87 | 57 | 0 |  |  | 47 | 23 |  |  | 
14 | CC(C)(Oc1ccc(Cl)cc1)C(=O)N[C@H]1C2C[C@@H]3C[C@H]1C[C@@](c1ccno1)(C2)C3 |  |  | 71 |  |  | 30 |  |  |  |  |  |  |  |  | 
15 | CC(C)(Oc1ccc(Cl)cc1)C(=O)N[C@H]1C2C[C@@H]3C[C@H]1C[C@@](c1ncc[nH]1)(C2)C3 |  |  | 11 |  |  | 3 |  |  |  |  |  |  |  |  | 

— ChEMBL document CHEMBL1137283, “Synthesis and biological evaluation of heterocycle containing adamantane 11beta-HSD1 inhibitors” (Bioorg Med Chem Lett, 2006)
